Source: PubChem BioAssay
A selection: hits, their analogues and other compounds. The true share with any hit is near 4.3%.
SR-BI uptake up – activators of SR-BI mediated DiI-HDL uptake, primary screen, ldlA[mSR-BI] CHO cells, DiI fluorescence; AID 504775, 2011; activation, % at 12.5 µM; 3 h; 100 = double the neutral-control signal; 320,000 compounds, 0.096% hits;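 active = mean replicate activation of at least 60% and every replicate at or above 60%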;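 also: 0% = median plate neutral-control signal and 100% = twice that signal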
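Assay system: LDL receptor-deficient CHO ldlA cells overexpressing murine SR-BI / Medium: BSA-supplemented, HEPES-buffered Ham's F12, pH 7.4 / Probe or stimulus: DiI-labelled HDL at 10 µg/mL final / Timing: compound with DiI-HDL co-incubation, 3 h at 37 °C / Technique: bottom-read cell fluorescence after medium removal, ex 550/em 595 nm / Measure: HDL uptake via cellular fluorescence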
Lipid droplet – inhibitors of hepatocyte lipid droplet formation, primary screen, imaging, high-throughput imaging, BODIPY stain | AML12 mouse hepatocytes, oleate lipid droplets | inhibition, % at 6.5 µM | 240,000 compounds, 0.4% hits | AID 1656, 2009;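 active = lipid droplet intensity inhibited by at least 50%, with more than 500 cells counted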
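Material – AML12 mouse liver cells · Also added – oleate loading, 100 µM · Compound dosing – 6.5 µM single-point dosing · Times – overnight treatment with compound plus oleate · Measured by – fluorescence imaging, 20x objective, two fields per well · Read-out – percent inhibition of filter-corrected integrated lipid droplet intensity per well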
SR-BI HDL uptake – inhibitors of SR-BI mediated HDL lipid uptake, primary screen, ldlA[mSR-BI] cells, fluorescence, single point; Scavenger receptor class B member 1 (Mus musculus), Q61009; ldlA[mSR-BI] CHO cells, DiI-HDL uptake fluorescence, 3 h; inhibition, % at 12.5 µM; 320,000 compounds, 0.96% hits; AID 488896, 2010;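 active = mean replicate inhibition of at least 70% and a set share of replicates each scoring 70 or more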;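 also: 0% = median of neutral control wells and 100% = median of positive control wells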
SMARCA2 activ – SMARCA2 (BRM) function activators, primary screen, cell-based, luminescence, high throughput. AID 652017, 2013. MG213 cells, MMTV-luciferase reporter, dexamethasone, overnight. 370,000 compounds, 1% hits. activation, % at 9.1 µM; in the data active = activation above about 7.8%;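 also: 0% = vehicle wells and 100% = reference activator wells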
AHR activator – AHR activators, primary screen, cell-based, luminescence, luciferase reporter, human. Aryl hydrocarbon receptor (Homo sapiens), P35869. AHR-responsive luciferase reporter cells. activation, % at 5 µM. 320,000 compounds, 2.5% hits. AID 2796, 2010; in the data active = activation above about 47%;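 also: 0% = vehicle wells and 100% = reference agonist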
Target sequence (P35869 whole entry, looked up): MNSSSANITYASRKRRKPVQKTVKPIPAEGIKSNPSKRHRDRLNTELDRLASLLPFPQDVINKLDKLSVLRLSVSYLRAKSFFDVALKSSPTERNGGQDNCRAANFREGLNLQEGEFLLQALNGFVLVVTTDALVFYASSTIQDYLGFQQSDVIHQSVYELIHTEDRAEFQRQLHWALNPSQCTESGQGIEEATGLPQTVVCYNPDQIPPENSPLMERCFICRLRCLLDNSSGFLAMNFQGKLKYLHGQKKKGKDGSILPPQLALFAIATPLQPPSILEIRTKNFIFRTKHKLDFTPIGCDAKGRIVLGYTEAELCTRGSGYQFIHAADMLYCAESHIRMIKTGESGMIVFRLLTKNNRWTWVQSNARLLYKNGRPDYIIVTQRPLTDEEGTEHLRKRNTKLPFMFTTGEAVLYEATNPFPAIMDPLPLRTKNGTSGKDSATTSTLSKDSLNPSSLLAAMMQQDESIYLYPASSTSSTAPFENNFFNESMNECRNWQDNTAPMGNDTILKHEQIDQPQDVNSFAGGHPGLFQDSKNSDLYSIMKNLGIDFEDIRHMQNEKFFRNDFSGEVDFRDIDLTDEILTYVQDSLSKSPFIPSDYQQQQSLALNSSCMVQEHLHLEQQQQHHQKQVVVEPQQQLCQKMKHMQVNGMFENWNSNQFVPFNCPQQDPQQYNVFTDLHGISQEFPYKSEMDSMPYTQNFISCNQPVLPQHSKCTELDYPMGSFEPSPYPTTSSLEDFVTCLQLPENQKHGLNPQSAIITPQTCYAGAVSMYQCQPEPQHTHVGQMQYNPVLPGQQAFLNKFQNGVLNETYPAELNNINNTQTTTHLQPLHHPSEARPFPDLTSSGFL
Yeast superoxide – reduction of superoxide in aged yeast, primary screen, HTS. S. cerevisiae aged cells, superoxide DHE fluorescence; stronger effect = lower value. 330,000 compounds, 0.18% hits. superoxide response (% of plate mean), % at 10 µM. AID 2690, 2010;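 active = superoxide response under a set limit, about three screen SD below normal, cut at about 65% in these data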;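 also: yeast aged for seven days with compound at 30 °C before DHE staining; 100% = average MFI of all compound-treated wells on the plate with controls excluded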
Numbers without * were called inactive; / = no result shown.

SMILES	SR-BI uptake up	Lipid droplet	SR-BI HDL uptake	SMARCA2 activ	AHR activator	Yeast superoxide
O=C(N/N=C\c1cccs1)c1ccccc1-n1cccc1	-1.6	-8.4	1.6	0.7	43.8	87.2
COC(=O)[C@]12C[C@H](CC(=O)N3CCCC3)C(=O)N(Cc3ccco3)C1=C[C@H](C1CCCC1)O[C@@H]2C	/	/	/	0.1	/	/
CCOc1ccccc1/C=N/NC(=O)c1cc(C(C)C)[nH]n1	-72.5	3.6	72.5*	0.5	23.9	98.7
FC(F)Oc1ccc(NC(=S)NNc2ccnc3cc(Cl)ccc23)cc1	-95.2	6.1	95.2*	-0.4	7.2	98.3
COC(=O)Nc1ccc2c(c1)ncn2C1CCCCC1	9.7	/	-9.7	-1.5	66.2*	89.2
C=CCc1c(C)nc(-c2ccccc2)nc1N/N=C/c1ccccc1	-61.0	-12.7	61.0	0.0	33.3	104.3
O=C(N/N=C\c1c(O)ccc2ccccc12)c1ccc(S(=O)(=O)N2CCCCC2)cc1	-143.1	-18.4	143.1*	-0.4	4.0	102.1
Cn1c(-c2ccsc2)c(-c2cccs2)c2cc(-c3ccc4cc[nH]c4c3)ccc21	-76.9	/	77.0*	-0.2	66.2*	88.5
C[C@@H]1CCN(C2CC2)S(=O)(=O)c2c(cccc2N2CC[C@@H](N(C)C)C2)O1	/	/	/	0.9	/	/
Cc1ccc(Cn2cc(CN3[C@@H](Cc4ccccc4)COc4cc(Br)ccc4S3(=O)=O)nn2)cc1	/	/	/	-2.2	/	/
OCCOCCNc1ncnc2c1cnn2-c1ccccc1	36.5	-2.6	-36.5	7.8*	9.1	96.4
CC1=CC(=O)C(C(C)C)=C/C1=N/OS(=O)(=O)c1ccccc1	-79.7	21.4	79.7*	-15.4	5.0	88.7
Cc1oc(-c2cc(F)ccc2F)nc1CN1CCN(c2cnccn2)CC1	-15.2	-8.2	15.2	-0.5	53.8*	110.1
C[C@H]1CN([C@@H](C)CO)C(=O)c2cccc(NC(=O)Nc3ccc(C(F)(F)F)cc3)c2O[C@@H]1CN(C)Cc1ccc(Cl)c(Cl)c1	-74.7	/	74.7*	-1.4	7.6	103.2
Cc1cc(-c2nc3cccnc3s2)ccc1NS(=O)(=O)c1cccs1	1.3	15.9	-1.3	5.1	69.6*	99.5
Cc1ccc(NC(=O)c2ccc3nc[nH]c3c2)c(O)c1	5.8	3.8	-5.8	2.1	65.3*	101.9
CCOc1ccc(C(=O)Nc2ccc(C(F)(F)F)n(C)c2=O)cc1	4.9	-7.5	-4.9	1.9	-5.1	91.2
NC(=O)c1cc2ccccc2o/c1=N/NC(=O)c1ccccc1	-13.6	-0.7	13.6	0.7	50.8*	74.0
Cc1cc(C)cc(C(=O)OCCN(C)C2CN(Cc3cn(Cc4cccc(F)c4)nn3)S(=O)(=O)C2)c1 (configuration not stated)	/	/	/	-2.7	/	/
CC(C)CN1C(=O)[C@@]2(CC(=O)N(C)C2c2ccccc2)c2cc(-n3cc(C(C)(C)O)nn3)ccc21 (some centres not stated)	/	/	/	-2.3	/	/
Fc1ccc(-c2csc(/C=C/c3ccc4c(c3)OCO4)n2)cc1	-24.9	-18.5	24.9	5.9	82.0*	106.9
CCCc1nc2ccccc2c(=O)n1/N=C/c1c(C)[nH]n(-c2ccc(C)cc2)c1=O	-13.9	/	13.9	2.5	58.5*	107.8
Cc1cccc(N=C2NC(=O)/C(=C\c3cccs3)S2)c1	2.7	-18.4	-2.7	7.9*	32.0	128.9
CC(C)Cc1cc(C(=O)Nc2ccccc2)c2ccccc2n1	-70.2	/	70.2*	-1.6	0.7	95.3
O=C(NCCN1CCC(Cc2ccccc2)CC1)C1CCCN(S(=O)(=O)c2ccc(Cl)s2)C1 (configuration not stated)	/	/	/	-5.5	/	/
SMILES	SR-BI uptake up	Lipid droplet	SR-BI HDL uptake	SMARCA2 activ	AHR activator	Yeast superoxide
COc1ccc(Br)cc1C=NNC(=O)c1ccncc1	/	/	/	-0.2	/	/
C/C(=N\NC(=O)c1cccc2ccccc12)c1cccs1	4.6	-11.0	-4.6	2.4	6.9	107.7
Cc1[nH]ccc2c1[nH]c1cc(=O)ccc12	0.3	18.8	-0.3	-0.4	70.8*	96.2
CCN1/C(=C/C=C/c2oc3ccc(-c4ccccc4)cc3[n+]2CC)Oc2ccc(-c3ccccc3)cc21	-22.7	120.1*	22.7	-11.7	-4.2	293.1
C/C(=N\Nc1nc(Cl)c(Cl)cc1Cl)c1ccc(S(=O)(=O)NCc2ccco2)cc1	-58.4	0.4	58.4	1.7	49.0*	80.3
CC(C)(C)NC(=O)c1ccccc1NC(=O)c1ccc2c(c1)OCO2	-30.3	-0.2	30.3	0.7	67.6*	99.1
COC(=O)C1CCCN(C(=O)C2CCN(S(=O)(=O)c3cccs3)CC2)C1 (configuration not stated)	/	/	/	3.5	/	/
COc1ccc2nc(-c3ccccc3)[nH]c(=O)c2c1	7.6	/	-7.6	3.0	/	/
CCc1ccc(CCNC(=O)OC2CC3CC2[C@H]2CCCCN2C3)cc1 (some centres not stated)	/	/	/	-3.4	/	/
COc1cc(NC(=O)NC2CCCCN(Cc3cccc(Cl)c3)C2=O)cc(OC)c1 (configuration not stated)	/	/	/	-1.6	/	/
Cc1ccccc1N1CCN(C2=Nc3ccccc3Sc3ccccc32)CC1	/	/	/	-4.7	/	/
CC(C)C[C@@H]1COc2cc(Br)ccc2S(=O)(=O)N1Cc1cn(Cc2ccc(Cl)cc2)nn1	/	/	/	3.1	/	/
COc1ccc(C)cc1NC(=O)C(OC(=O)c1cc(C)oc1C)c1ccccc1 (configuration not stated)	-10.0	3.4	10.0	-2.2	73.5*	94.9
COc1ccc(CCN(C)C(=O)CCCN2C(=O)c3cccc4cccc(c34)C2=O)cc1OC	-39.5	-8.0	39.5	3.1	-2.1	103.1
COc1ccc(-c2c(-c3cc(OC)cc(OC)c3)n(C)c3ccc(-c4ccc5[nH]ccc5c4)cc23)cc1	-75.5	/	75.5*	0.6	2.0	96.1
O=C(CCS(=O)(=O)c1ccccc1)Nc1cc(Cl)ccc1F	/	/	/	0.0	/	/
COc1ccc(C2C(=O)c3ccccc3C2=Nc2ccc(Br)cc2)cc1 (configuration not stated)	-94.1	/	94.1*	4.2	7.5	105.2
